Measured values: ChEMBL document CHEMBL4689842, “EUbOPEN Chemogenomics Library wave 1” (2021)

System: HEK-293T
Assay: Multiplex assay against HEK293T;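 on Population Tubulin-Different-Phenotype (%): share of the cells with healthy nuclei that show this phenotype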
Type: toxicity, cell-based
Conditions: human
Method in brief: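 Compound was added to live cells that had been stained at seeding with Hoechst33342, BioTracker Green Microtubule Cytoskeleton Dye, MitoTracker Red and Annexin V Alexa Fluor 680, and imaging followed on a CQ1 microscope at 37°C and 5% CO2. CellPathfinder machine-learning gating divided cells into Hoechst high-intensity objects or normal cells, normal cells into healthy, pyknosed or fragmented nuclei, and pyknosed cells into mitotic or apoptotic. Tubulin, mitochondrial-mass and membrane-permeability phenotypes are per cents of healthy-nucleus cells.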

[1] = 12 h, 1 µM, compound concentration 1 uM, replicate 1
[2] = 12 h, 1 µM, compound concentration 1 uM, replicate 2
[3] = 12 h, 10 µM, compound concentration 10 uM, replicate 1
[4] = 12 h, 10 µM, compound concentration 10 uM, replicate 2
[5] = 24 h, 1 µM, compound concentration 1 uM, replicate 1
[6] = 24 h, 1 µM, compound concentration 1 uM, replicate 2
[7] = 24 h, 10 µM, compound concentration 10 uM, replicate 1
[8] = 24 h, 10 µM, compound concentration 10 uM, replicate 2
[9] = 48 h, 1 µM, compound concentration 1 uM, replicate 1
[10] = 48 h, 1 µM, compound concentration 1 uM, replicate 2
[11] = 48 h, 10 µM, compound concentration 10 uM, replicate 1
[12] = 48 h, 10 µM, compound concentration 10 uM, replicate 2

**Q.** Which results are given for COc1cc2ncn(-c3cc(OCc4ccccc4C(F)(F)F)c(C(N)=O)s3)c2cc1OC [GW843682X]?
**A.** Population Apoptotic (%) [1]: 62%; Population Fragmented Nuclei (%) [1]: 14%; Population Healthy Nuclei (%) [1]: 44%; Population Hoechst High Intensity Objects (%) [1]: 13%; Population Membrane Permeable-Phenotype (%) [1]: 5%; Population Mitochondria Different-Phenotype (%) [1]: 84%; Population Mitotic Cells (%) [1]: 37%; Population Normal (%) [1]: 86%; Population Pyknosed Nuclei (%) [1]: 40%; Population Tubulin-Different-Phenotype (%) [1]: 64%; Total Cell Count [1]: 252; Population Apoptotic (%) [2]: 25%; Population Fragmented Nuclei (%) [2]: 4%; Population Healthy Nuclei (%) [2]: 38%; Population Hoechst High Intensity Objects (%) [2]: 2%; Population Membrane Permeable-Phenotype (%) [2]: 11%; Population Mitochondria Different-Phenotype (%) [2]: 34%; Population Mitotic Cells (%) [2]: 74%; Population Normal (%) [2]: 97%; Population Pyknosed Nuclei (%) [2]: 56%; Population Tubulin-Different-Phenotype (%) [2]: 47%; Total Cell Count [2]: 208; Population Apoptotic (%) [3]: 57%; Population Fragmented Nuclei (%) [3]: 12%; Population Healthy Nuclei (%) [3]: 54%; Population Hoechst High Intensity Objects (%) [3]: 14%; Population Membrane Permeable-Phenotype (%) [3]: 9%; Population Mitochondria Different-Phenotype (%) [3]: 97%; Population Mitotic Cells (%) [3]: 42%; Population Normal (%) [3]: 85%; Population Pyknosed Nuclei (%) [3]: 33%; Population Tubulin-Different-Phenotype (%) [3]: 97%; Total Cell Count [3]: 272; Population Apoptotic (%) [4]: 31%; Population Fragmented Nuclei (%) [4]: 11%; Population Healthy Nuclei (%) [4]: 50%; Population Hoechst High Intensity Objects (%) [4]: 4%; Population Membrane Permeable-Phenotype (%) [4]: 11%; Population Mitochondria Different-Phenotype (%) [4]: 88%; Population Mitotic Cells (%) [4]: 68%; Population Normal (%) [4]: 96%; Population Pyknosed Nuclei (%) [4]: 38%; Population Tubulin-Different-Phenotype (%) [4]: 99%; Total Cell Count [4]: 250; Population Apoptotic (%) [5]: 56%; Population Fragmented Nuclei (%) [5]: 11%; Population Healthy Nuclei (%) [5]: 39%; Population Hoechst High Intensity Objects (%) [5]: 19%; Population Membrane Permeable-Phenotype (%) [5]: 7%; Population Mitochondria Different-Phenotype (%) [5]: 81%; Population Mitotic Cells (%) [5]: 43%; Population Normal (%) [5]: 80%; Population Pyknosed Nuclei (%) [5]: 49%; Population Tubulin-Different-Phenotype (%) [5]: 73%; Total Cell Count [5]: 252; Population Apoptotic (%) [6]: 24%; Population Fragmented Nuclei (%) [6]: 5%; Population Healthy Nuclei (%) [6]: 41%; Population Hoechst High Intensity Objects (%) [6]: 4%; Population Membrane Permeable-Phenotype (%) [6]: 3%; Population Mitochondria Different-Phenotype (%) [6]: 43%; Population Mitotic Cells (%) [6]: 75%; Population Normal (%) [6]: 95%; Population Pyknosed Nuclei (%) [6]: 53%; Population Tubulin-Different-Phenotype (%) [6]: 65%; Total Cell Count [6]: 205; Population Apoptotic (%) [7]: 71%; Population Fragmented Nuclei (%) [7]: 11%; Population Healthy Nuclei (%) [7]: 57%; Population Hoechst High Intensity Objects (%) [7]: 15%; Population Membrane Permeable-Phenotype (%) [7]: 6%; Population Mitochondria Different-Phenotype (%) [7]: 96%; Population Mitotic Cells (%) [7]: 28%; Population Normal (%) [7]: 84%; Population Pyknosed Nuclei (%) [7]: 31%; Population Tubulin-Different-Phenotype (%) [7]: 90%; Total Cell Count [7]: 270; Population Apoptotic (%) [8]: 57%; Population Fragmented Nuclei (%) [8]: 14%; Population Healthy Nuclei (%) [8]: 53%; Population Hoechst High Intensity Objects (%) [8]: 3%; Population Membrane Permeable-Phenotype (%) [8]: 3%; Population Mitochondria Different-Phenotype (%) [8]: 95%; Population Mitotic Cells (%) [8]: 42%; Population Normal (%) [8]: 96%; Population Pyknosed Nuclei (%) [8]: 32%; Population Tubulin-Different-Phenotype (%) [8]: 96%; Total Cell Count [8]: 264; Population Apoptotic (%) [9]: 53%; Population Fragmented Nuclei (%) [9]: 17%; Population Healthy Nuclei (%) [9]: 31%; Population Hoechst High Intensity Objects (%) [9]: 17%; Population Membrane Permeable-Phenotype (%) [9]: 3%; Population Mitochondria Different-Phenotype (%) [9]: 84%; Population Mitotic Cells (%) [9]: 46%; Population Normal (%) [9]: 82%; Population Pyknosed Nuclei (%) [9]: 50%; Population Tubulin-Different-Phenotype (%) [9]: 72%; Total Cell Count [9]: 248; Population Apoptotic (%) [10]: 55%; Population Fragmented Nuclei (%) [10]: 7%; Population Healthy Nuclei (%) [10]: 63%; Population Hoechst High Intensity Objects (%) [10]: 2%; Population Membrane Permeable-Phenotype (%) [10]: 13%; Population Mitochondria Different-Phenotype (%) [10]: 36%; Population Mitotic Cells (%) [10]: 44%; Population Normal (%) [10]: 97%; Population Pyknosed Nuclei (%) [10]: 29%; Population Tubulin-Different-Phenotype (%) [10]: 67%; Total Cell Count [10]: 220; Population Apoptotic (%) [11]: 72%; Population Fragmented Nuclei (%) [11]: 18%; Population Healthy Nuclei (%) [11]: 46%; Population Hoechst High Intensity Objects (%) [11]: 12%; Population Membrane Permeable-Phenotype (%) [11]: 3%; Population Mitochondria Different-Phenotype (%) [11]: 96%; Population Mitotic Cells (%) [11]: 27%; Population Normal (%) [11]: 87%; Population Pyknosed Nuclei (%) [11]: 34%; Population Tubulin-Different-Phenotype (%) [11]: 85%; Total Cell Count [11]: 260; Population Apoptotic (%) [12]: 59%; Population Fragmented Nuclei (%) [12]: 7%; Population Healthy Nuclei (%) [12]: 42%; Population Hoechst High Intensity Objects (%) [12]: 4%; Population Membrane Permeable-Phenotype (%) [12]: 7%; Population Mitochondria Different-Phenotype (%) [12]: 92%; Population Mitotic Cells (%) [12]: 40%; Population Normal (%) [12]: 95%; Population Pyknosed Nuclei (%) [12]: 50%; Population Tubulin-Different-Phenotype (%) [12]: 92%; Total Cell Count [12]: 247
